# Key:
# Human betaherpesvirus 5 [1] = test: Antiviral activity against ganciclovir-resistant HCMV AD169 clone 4 infected in HEL cells assessed as inhibition of virus-induced cytopathicity; format: functional, organism-based; settings: Human betaherpesvirus 5, AD169, HEL
# Human betaherpesvirus 5 [2] = test: Antiviral activity against wild type HCMV AD169 infected in HEL cells assessed as inhibition of virus-induced cytopathicity; format: functional, organism-based; settings: Human betaherpesvirus 5, AD169, HEL
# In short: (§1)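 HEL fibroblast cultures infected at 100 PFU input. After 2 h, residual virus was removed and compound-containing medium was added at varying concentrations, in duplicate. Cells were incubated 7 days at 37 °C, ethanol-fixed and Giemsa-stained, and cytopathicity was scored microscopically.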
# Human betaherpesvirus 5 [3] = test: Antiviral activity against cidofovir HCMV AD169 clone 5 infected in human HEL cells assessed as inhibition of virus-induced cytopathicity; format: functional, organism-based; settings: Human betaherpesvirus 5, AD169, HEL
# Human betaherpesvirus 5 [4] = test: Antiviral activity against PMEDAP-resistant HCMV AD169 clone 4 infected in HEL cells assessed as inhibition of virus-induced cytopathicity; format: functional, organism-based; settings: Human betaherpesvirus 5, AD169, HEL
# Human betaherpesvirus 5 [5] = test: Antiviral activity against foscarnet-resistant HCMV AD169 clone C infected in HEL cells assessed as inhibition of virus-induced cytopathicity; format: functional, organism-based; settings: Human betaherpesvirus 5, AD169, HEL
# Human betaherpesvirus 5 [6] = test: Antiviral activity against HPMPA-resistant HCMV AD169 clone 2 mutant infected in HEL cells assessed as inhibition of virus-induced cytopathicity; format: functional, organism-based; settings: Human betaherpesvirus 5, AD169, HEL
# Human betaherpesvirus 5 [7] = test: Antiviral activity against wild type HCMV Davis infected in HEL cells assessed as inhibition of virus-induced cytopathicity; format: functional, organism-based; settings: Human betaherpesvirus 5, Davis; in short: as §1
# Human betaherpesvirus 5 [8] = test: Antiviral activity against acyclovir-resistant HCMV AD169 clone 1 infected in HEL cells assessed as inhibition of virus-induced cytopathicity; format: functional, organism-based; settings: Human betaherpesvirus 5, AD169, HEL
# Human betaherpesvirus 5 [9] = test: Antiviral activity against HCMV Davis infected in human HEL cells assessed inhibition of virus-induced cytopathicity after 7 days postinfection; format: functional, organism-based; settings: Human betaherpesvirus 5, Davis, 168 h
# In short: (§2)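 HEL fibroblasts were infected at 100 PFU. After 2 h, residual virus was removed and medium with test compound was added at several concentrations, in duplicate. Cells were incubated 7 days at 37 °C, fixed with ethanol and stained with Giemsa.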
# Human alphaherpesvirus 3 [10] = test: Antiviral activity against thymidine kinase expressing Varicella zoster virus Oka infected in human HEL cells assessed reduction in viral plaque formation; format: functional, organism-based; settings: Human alphaherpesvirus 3, Oka
# In short: (§3)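 Confluent HEL cell monolayers were inoculated with VZV at 20 PFU per well. Residual virus was removed after 2 h, and compound was added at varying concentrations, in duplicate.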
# Human alphaherpesvirus 3 [11] = test: Antiviral activity against thymidine kinase deficient Varicella zoster virus 07/1 infected in human HEL cells assessed reduction in viral plaque formation; format: functional, organism-based; settings: Human alphaherpesvirus 3, HEL; in short: as §3
# [12] = Cytotoxicity against human HEL cells assessed as morphological alteration after 3 days; format: cell-based
# In short: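 HEL cultures were examined under the microscope. MCC was recorded as the compound concentration causing a microscopically detectable alteration of normal cell morphology.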
# [13] = Cytotoxicity against human HEL cells assessed as reduction of growth after 3 days; format: cell-based
# In short: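 HEL cells were seeded at 5 × 10³ cells/well and grown 24 h before compound was added at different concentrations. After 3 days at 37 °C, cells were counted with a Coulter counter. CC50, the concentration halving growth relative to untreated controls, was read from plots of cell number (% of control) against concentration.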
# Human betaherpesvirus 5 [14] = test: Antiviral activity against HCMV AD169 infected in human HEL cells assessed inhibition of virus-induced cytopathicity after 7 days postinfection; format: functional, organism-based; settings: Human betaherpesvirus 5, AD169, HEL, 168 h; in short: as §2
Compound,EC50 (Human betaherpesvirus 5 [1]) [µM],EC50 (Human betaherpesvirus 5 [2]) [µM],EC50 (Human betaherpesvirus 5 [3]) [µM],EC50 (Human betaherpesvirus 5 [4]) [µM],EC50 (Human betaherpesvirus 5 [5]) [µM],EC50 (Human betaherpesvirus 5 [6]) [µM],EC50 (Human betaherpesvirus 5 [7]) [µM],EC50 (Human betaherpesvirus 5 [8]) [µM],EC50 (Human betaherpesvirus 5 [9]) [µM],EC50 (Human alphaherpesvirus 3 [10]) [µM],EC50 (Human alphaherpesvirus 3 [11]) [µM],MCC at 72 h [12] [µM],CC50 at 72 h [13] [µM],EC50 (Human betaherpesvirus 5 [14]) [µM]
Nc1ncnc2c1ncn2C[C@@H](CO)OCP(=O)(O)O,2.1,0.17,2.1,0.12,0.036,1.9,0.2,0.08,–,–,–,–,–,–
CCC1(Cc2ccccc2)OS(=O)(=O)C=C1NCc1ccccc1 (centres undefined),–,–,–,–,–,–,–,–,> 80,37,32,≥ 80,92,> 80
CCC1(Cc2ccccc2)OS(=O)(=O)CC1=O (centres undefined),–,–,–,–,–,–,–,–,400,10,10.5,> 100,200,> 400
CCC1(CC)OS(=O)(=O)C=C1OCc1ccccc1,–,–,–,–,–,–,–,–,234,175,155,> 400,200,> 400
CCC1(Cc2ccccc2)OS(=O)(=O)C=C1OC (racemic),–,–,–,–,–,–,–,–,> 400,168,285,> 400,> 200,> 400
CCC1(Cc2ccccc2)OS(=O)(=O)C=C1OCC=C(C)C (racemic),–,–,–,–,–,–,–,–,> 80,59,52,400,112,> 80
CCC1(Cc2ccccc2)OS(=O)(=O)C=C1OCC#N (racemic),–,–,–,–,–,–,–,–,235,199,199,> 400,> 200,> 80
CCC1(Cc2ccccc2)OS(=O)(=O)C=C1OCC1CCCCC1 (racemic),–,–,–,–,–,–,–,–,> 200,20,7,≥ 200,> 200,> 200
CC(C)CC1(Cc2ccccc2)OS(=O)(=O)C=C1OCc1ccccc1 (racemic),–,–,–,–,–,–,–,–,> 400,> 80,> 80,≥ 80,102,> 400
CC1(C(c2ccccc2)c2ccccc2)OS(=O)(=O)C=C1OCc1ccccc1 (racemic),–,–,–,–,–,–,–,–,> 400,> 80,> 80,≥ 400,200,> 80
CCC1(Cc2ccccc2)OS(=O)(=O)C=C1OCc1ccc(C)cc1 (racemic),–,–,–,–,–,–,–,–,5.9,6.4,5.9,≥ 16,41.5,7.2
CCC1(Cc2ccccc2)OS(=O)(=O)C=C1OCc1ccc(C(C)(C)C)cc1 (racemic),–,–,–,–,–,–,–,–,≥ 5,6.4,7.3,≥ 400,200,20
CCCC1(Cc2ccccc2)OS(=O)(=O)C=C1OCc1ccccc1 (racemic),–,–,–,–,–,–,–,–,> 400,> 80,> 400,≥ 400,200,> 400
CC(C)C1(Cc2ccccc2)OS(=O)(=O)C=C1OCc1ccccc1 (racemic),–,–,–,–,–,–,–,–,> 400,> 80,> 16,≥ 80,200,> 400
CCC1(Cc2ccccc2)OS(=O)(=O)C=C1OCc1cccc(Cl)c1 (racemic),–,–,–,–,–,–,–,–,8,7.3,6.7,≥ 20,50,> 16
CCC1(Cc2ccccc2)OS(=O)(=O)C=C1OCc1ccc([N+](=O)[O-])cc1 (racemic),–,–,–,–,–,–,–,–,> 80,80,54,≥ 80,< 200,> 400
CCC1(Cc2ccccc2)OS(=O)(=O)C=C1OS(=O)(=O)c1ccc(C)cc1 (racemic),–,–,–,–,–,–,–,–,> 80,> 80,> 80,400,109,> 80

# From ChEMBL document CHEMBL1152768, “4-Benzyloxy-gamma-sultone derivatives: discovery of a novel family of non-nucleoside inhibitors of human cytomegalovirus and varicella zoster virus” (J Med Chem, 2009)
